From ChEMBL document CHEMBL1154200, “Steroidal glycosides from Agave utahensis and their cytotoxic activity” (J Nat Prod, 2009)
In brackets after ≈: the same amount, converted by molar mass. Activity calls are given as the source filed them. No cut-off for these calls is given here.

What was measured:
HL-60 [1] = test: Cytotoxicity against human HL60 cells at 10 ug/mL after 72 hrs by MTT assay
HL-60 [2] = test: Induction of apoptosis in human HL60 cells assessed as caspase-3 activation at 20 ug/ml after 6 hrs; assay type: functional, cell-based
How it was run: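 HL-60 cells (2 × 10^6) treated 6 h at 37 °C at 0, 10 or 20 µg/mL, with 10 µg/mL etoposide as reference, then lysed on ice. Lysate equivalent to 200 µg protein mixed with reaction buffer containing DEVD-pNA. Incubated 2 h at 37 °C, released pNA read at 405 nm. Mean ± SE of triplicates.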

HL-60 [3] = test: Cytotoxicity against human HL60 cells after 72 hrs by MTT assay; assay type: functional, cell-based; settings: HL-60, 72 h
How it was run: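 HL-60 cells kept in RPMI 1640 with heat-inactivated 10% FBS, penicillin and streptomycin. Seeded at 4 × 10^4 cells/mL and preincubated 24 h at 37 °C in air/CO2 (19:1). Sample added in EtOH-H2O (1:1) to final 0.1-10 µg/mL, vehicle alone in controls. Incubated 72 h more, growth read by modified MTT (Sargent and Taylor). IC50 taken from dose-response curve. Triplicate.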

HL-60 [4] = test: Induction of apoptosis in human HL60 cells by morphology study; assay type: functional, cell-based
HL-60 [5] = test: Induction of DNA fragmentation in human HL60 cells at 20 ug/ml after 18 hrs by agarose gel electrophoresis; assay type: functional, cell-based
How it was run: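 HL-60 cells treated 18 h at 37 °C at 0, 10 or 20 µg/mL, with 10 µg/mL etoposide as reference. Genomic DNA extracted from 2 × 10^6 cells by kit with RNase A step. Run on 2% agarose in 40 mM Tris-acetate (pH 7.4) at 50 V for 1 h. Ladder pattern viewed under UV.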

SMILES | Activity (HL-60 [1]) | IC50 (HL-60 [3]) [µg/mL] | Activity (HL-60 [4]) | further results
C[C@@H]1CC[C@@]2(OC1)O[C@H]1C[C@H]3[C@@H]4CC[C@@H]5C[C@@H](O[C@@H]6O[C@H](CO)[C@@H](O[C@@H]7O[C@H](CO)[C@@H](O)[C@H](O)[C@H]7O)[C@H](O)[C@H]6O)[C@@H](O)C[C@]5(C)[C@H]4CC[C@]3(C)[C@H]1[C@@H]2C | inactive |  |  | 
C[C@@H]1CC[C@@]2(OC1)O[C@H]1C[C@H]3[C@@H]4CC[C@@H]5C[C@@H](O[C@@H]6O[C@H](CO)[C@H](O[C@@H]7O[C@H](CO)[C@@H](O)[C@H](O)[C@H]7O[C@@H]7O[C@H](CO)[C@@H](O)[C@H](O)[C@H]7O)[C@H](O)[C@H]6O)[C@@H](O)C[C@]5(C)[C@H]4CC[C@]3(C)[C@H]1[C@@H]2C | inactive |  |  | 
C[C@@H]1CC[C@@]2(OC1)O[C@H]1C[C@H]3[C@@H]4CC[C@@H]5C[C@@H](O[C@@H]6O[C@H](CO)[C@H](O[C@@H]7O[C@H](CO)[C@@H](O)[C@H](O)[C@H]7O[C@@H]7O[C@H](CO)[C@@H](O)[C@H](O)[C@H]7O)[C@H](O)[C@H]6O)CC[C@]5(C)[C@H]4CC[C@]3(C)[C@H]1[C@@H]2C |  | 4.9 (≈ 5.43 µM) | Active | Activity (HL-60 [2]): Active
C[C@@H]1CC[C@@]2(OC1)O[C@H]1C[C@H]3[C@@H]4CC[C@@H]5C[C@@H](O[C@@H]6O[C@H](CO)[C@@H](O[C@@H]7O[C@H](CO)[C@@H](O)[C@H](O)[C@H]7O)[C@H](O)[C@H]6O)CC[C@]5(C)[C@H]4CC[C@]3(C)[C@H]1[C@@H]2C |  | 4.9 (≈ 6.61 µM) | Active | Activity (HL-60 [2]): Active; Activity (HL-60 [5]): Active
C[C@@H]1CC[C@@]2(OC1)O[C@H]1C[C@H]3[C@@H]4CC[C@@H]5C[C@@H](O[C@@H]6O[C@H](CO)[C@@H](O[C@@H]7O[C@H](CO)[C@@H](O)[C@H](O)[C@H]7O)[C@H](O)[C@H]6O)CC[C@]5(C)[C@H]4CC(=O)[C@]3(C)[C@H]1[C@@H]2C | inactive |  |  | 
C[C@@H]1CC[C@@]2(OC1)O[C@H]1C[C@H]3[C@@H]4CC[C@@H]5C[C@@H](O[C@@H]6O[C@H](CO)[C@H](O[C@@H]7O[C@H](CO)[C@@H](O)[C@H](O)[C@H]7O)[C@H](O)[C@H]6O[C@@H]6O[C@H](CO)[C@@H](O)[C@H](O)[C@H]6O)[C@@H](O)C[C@]5(C)[C@H]4CC[C@]3(C)[C@H]1[C@@H]2C | inactive |  |  | 
C[C@@H]1CC[C@@]2(OC1)O[C@H]1C[C@H]3[C@@H]4CC[C@@H]5C[C@@H](O[C@@H]6O[C@H](CO)[C@H](O)[C@H](O[C@@H]7O[C@H](CO)[C@@H](O)[C@H](O)[C@H]7O)[C@H]6O)CC[C@]5(C)[C@H]4CC[C@]3(C)[C@H]1[C@@H]2C |  | 7 (≈ 9.45 µM) | inactive | 
CO[C@]1(CC[C@@H](C)CO[C@@H]2O[C@H](CO)[C@@H](O)[C@H](O)[C@H]2O)O[C@H]2C[C@H]3[C@@H]4CC[C@@H]5C[C@@H](O[C@@H]6O[C@H](CO)[C@@H](O[C@@H]7O[C@H](CO)[C@@H](O)[C@H](O)[C@H]7O)[C@H](O)[C@H]6O)CC[C@]5(C)[C@H]4CC[C@]3(C)[C@H]2[C@@H]1C | inactive |  |  | 
C[C@@H]1CC[C@@]2(OC1)O[C@H]1C[C@H]3[C@@H]4CC[C@@H]5C[C@@H](O[C@@H]6O[C@H](CO)[C@H](O)[C@H](O[C@@H]7O[C@H](CO)[C@@H](O)[C@H](O)[C@H]7O)[C@H]6O)CC[C@]5(C)[C@H]4CC(=O)[C@]3(C)[C@H]1[C@@H]2C | inactive |  |  | 
